Assay results taken from ChEMBL document CHEMBL1154611 (J Med Chem, 2009).
Converted amounts (≈) assume the structure as drawn.

Legend:
Motilin receptor = Motilin receptor (Oryctolagus cuniculus, UniProt A5A4K8); test: Agonist activity at motilin receptor in rabbit smooth muscle assessed as maximal possible tissue contraction; type: functional
Outline: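 Rabbit smooth muscle contractility assay. EC50 is the concentration giving 50% of the maximal possible contraction. Tachyphylaxis is the % contractile response to an EC90 drug concentration after three cycles of administration and washout.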

hERG (KCNH2) [1] = molecular target: T1, hERG (KCNH2) (Homo sapiens, UniProt Q12809); test: Inhibition of human ERG expressed in HEK cells at 30 uM; type: cell-based, HEK293; conditions: HEK cells expressing human ERG
hERG (KCNH2) [2] = molecular target: T1, hERG (KCNH2); test: Inhibition of human ERG expressed in HEK cells at 300 uM; type: cell-based, HEK293; conditions: HEK cells expressing human ERG
Streptococcus pneumoniae = test: Antibacterial activity against erythromycin-sensitive Streptococcus pneumoniae ATCC 6301; type: functional
Outline: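 MIC, the minimal growth inhibitory concentration, was determined in routine screening against the highly erythromycin-sensitive strain Streptococcus pneumoniae ATCC6301.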

T1 sequence (Q12809 whole entry): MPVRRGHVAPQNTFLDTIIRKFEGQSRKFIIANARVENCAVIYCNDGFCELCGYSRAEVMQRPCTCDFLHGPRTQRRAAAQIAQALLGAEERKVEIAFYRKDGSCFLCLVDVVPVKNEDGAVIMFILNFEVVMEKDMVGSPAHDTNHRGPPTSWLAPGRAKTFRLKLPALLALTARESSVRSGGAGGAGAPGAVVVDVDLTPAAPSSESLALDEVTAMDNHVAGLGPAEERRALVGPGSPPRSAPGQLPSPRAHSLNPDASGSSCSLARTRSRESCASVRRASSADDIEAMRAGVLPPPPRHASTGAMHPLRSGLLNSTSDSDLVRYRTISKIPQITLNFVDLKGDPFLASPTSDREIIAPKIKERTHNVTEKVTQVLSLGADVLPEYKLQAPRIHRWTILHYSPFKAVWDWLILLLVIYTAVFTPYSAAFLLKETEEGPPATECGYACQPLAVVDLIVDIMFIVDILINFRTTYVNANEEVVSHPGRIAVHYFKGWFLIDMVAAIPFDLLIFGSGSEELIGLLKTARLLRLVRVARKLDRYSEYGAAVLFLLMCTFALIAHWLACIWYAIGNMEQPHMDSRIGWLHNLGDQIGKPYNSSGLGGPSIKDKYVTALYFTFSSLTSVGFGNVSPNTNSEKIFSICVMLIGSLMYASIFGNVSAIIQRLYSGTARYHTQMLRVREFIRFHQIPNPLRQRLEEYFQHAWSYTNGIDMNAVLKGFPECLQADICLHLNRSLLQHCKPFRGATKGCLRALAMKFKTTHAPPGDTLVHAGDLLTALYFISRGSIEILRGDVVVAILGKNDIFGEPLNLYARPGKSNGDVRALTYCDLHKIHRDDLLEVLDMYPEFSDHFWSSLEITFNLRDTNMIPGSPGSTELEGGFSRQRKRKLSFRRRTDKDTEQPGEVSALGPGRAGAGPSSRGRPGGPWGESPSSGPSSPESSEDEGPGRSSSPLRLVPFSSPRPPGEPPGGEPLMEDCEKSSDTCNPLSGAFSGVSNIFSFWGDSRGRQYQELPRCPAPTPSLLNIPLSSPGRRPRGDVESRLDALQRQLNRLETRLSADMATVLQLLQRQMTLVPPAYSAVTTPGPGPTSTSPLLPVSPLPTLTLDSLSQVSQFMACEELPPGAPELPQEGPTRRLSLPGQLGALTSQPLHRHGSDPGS
Motilin receptor, sequence (A5A4K8 whole entry): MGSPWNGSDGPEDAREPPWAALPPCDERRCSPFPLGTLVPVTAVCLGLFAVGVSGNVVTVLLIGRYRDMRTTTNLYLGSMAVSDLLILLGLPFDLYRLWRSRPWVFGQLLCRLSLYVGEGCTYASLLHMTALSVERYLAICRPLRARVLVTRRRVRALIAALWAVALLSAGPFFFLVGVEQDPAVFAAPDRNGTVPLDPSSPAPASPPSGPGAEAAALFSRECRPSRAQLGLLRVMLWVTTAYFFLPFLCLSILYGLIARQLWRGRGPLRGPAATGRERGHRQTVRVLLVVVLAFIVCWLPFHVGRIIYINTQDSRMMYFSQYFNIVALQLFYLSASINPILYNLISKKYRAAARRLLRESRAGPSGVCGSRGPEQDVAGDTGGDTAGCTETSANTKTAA

SMILES | EC50 (Motilin receptor) [nM] | MIC (Streptococcus pneumoniae) [µg/mL] | inhibition at 30 µM (hERG (KCNH2) [1]) [%] | inhibition at 300 µM (hERG (KCNH2) [2]) [%]
CC[C@H]1OC(=O)[C@H](C)[C@@H](O[C@H]2C[C@@](C)(OC)[C@@H](O)[C@H](C)O2)[C@H](C)[C@@H](O[C@@H]2O[C@H](C)C[C@H](N(C)C(C)C)[C@H]2O)[C@](C)(O)C[C@@H](C)[C@H](OCc2ccc(C(=O)NC)cc2)[C@H](C)[C@@H](O)[C@]1(C)O | 1500 |  |  | 
CC[C@H]1OC(=O)[C@H](C)[C@@H](O[C@H]2C[C@@](C)(OC)[C@@H](O)[C@H](C)O2)[C@H](C)[C@@H](O[C@@H]2O[C@H](C)C[C@H](N(C)C(C)C)[C@H]2O)[C@](C)(O)C[C@@H](C)[C@H](OCC(=O)NCC(F)(F)F)[C@H](C)[C@@H](O)[C@]1(C)O | 160 | 128 (≈ 142 µM) | 30 | 82
CC[C@H]1OC(=O)[C@H](C)[C@@H](O[C@H]2C[C@@](C)(OC)[C@@H](O)[C@H](C)O2)[C@H](C)[C@@H](O[C@@H]2O[C@H](C)C[C@H](N(C)C3CCC3)[C@H]2O)[C@](C)(O)C[C@@H](C)[C@H](OCC(=O)NC)[C@H](C)[C@@H](O)[C@]1(C)O | 510 | > 128 | 12 | 53
CC[C@H]1OC(=O)[C@H](C)[C@@H](O[C@H]2C[C@@](C)(OC)[C@@H](O)[C@H](C)O2)[C@H](C)[C@@H](O[C@@H]2O[C@H](C)C[C@H](N(C)C(C)C)[C@H]2O)[C@](C)(O)C[C@@H](C)[C@H](OCc2cccc(C(=O)NC)c2)[C@H](C)[C@@H](O)[C@]1(C)O | 2100 |  | 63 | 100
CC[C@H]1OC(=O)[C@H](C)[C@@H](O[C@H]2C[C@@](C)(OC)[C@@H](O)[C@H](C)O2)[C@H](C)[C@@H](O[C@@H]2O[C@H](C)C[C@H](N(C)C(C)C)[C@H]2O)[C@](C)(O)C[C@@H](C)[C@H](OCCCCCC(=O)NC)[C@H](C)[C@@H](O)[C@]1(C)O | 150 | 128 (≈ 144 µM) | 13 | 61
CC[C@H]1OC(=O)[C@H](C)[C@@H](O[C@H]2C[C@@](C)(OC)[C@@H](O)[C@H](C)O2)[C@H](C)[C@@H](O[C@@H]2O[C@H](C)C[C@H](N(C)C(C)C)[C@H]2O)[C@](C)(O)C[C@@H](C)[C@H](OCCCCC(=O)NC)[C@H](C)[C@@H](O)[C@]1(C)O | 270 |  | 3 | 45

These reach a lower EC50 (Motilin receptor). Values come first.

EC50 (Motilin receptor) [nM] | MIC (Streptococcus pneumoniae) [µg/mL] | SMILES | inhibition at 30 µM (hERG (KCNH2) [1]) [%] | inhibition at 300 µM (hERG (KCNH2) [2]) [%]
92 |  | CC[C@H]1OC(=O)[C@H](C)[C@@H](O[C@H]2C[C@@](C)(OC)[C@@H](O)[C@H](C)O2)[C@H](C)[C@@H](O[C@@H]2O[C@H](C)C[C@H](N(C)C(C)C)[C@H]2O)[C@](C)(O)C[C@@H](C)[C@H](OCC(=O)NOC)[C@H](C)[C@@H](O)[C@]1(C)O | 33 | 82
140 | 128 (≈ 148 µM) | CC[C@H]1OC(=O)[C@H](C)[C@@H](O[C@H]2C[C@@](C)(OC)[C@@H](O)[C@H](C)O2)[C@H](C)[C@@H](O[C@@H]2O[C@H](C)C[C@H](N(C)C(C)C)[C@H]2O)[C@](C)(O)C[C@@H](C)[C@H](OCC(=O)NC(C)C)[C@H](C)[C@@H](O)[C@]1(C)O | 26 | 89
50 | 128 (≈ 146 µM) | CC[C@H]1OC(=O)[C@H](C)[C@@H](O[C@H]2C[C@@](C)(OC)[C@@H](O)[C@H](C)O2)[C@H](C)[C@@H](O[C@@H]2O[C@H](C)C[C@H](N(C)C(C)C)[C@H]2O)[C@](C)(O)C[C@@H](C)[C@H](OCC(=O)NCCOC)[C@H](C)[C@@H](O)[C@]1(C)O | 33 | 93
79 | 128 (≈ 140 µM) | CC[C@H]1OC(=O)[C@H](C)[C@@H](O[C@H]2C[C@@](C)(OC)[C@@H](O)[C@H](C)O2)[C@H](C)[C@@H](O[C@@H]2O[C@H](C)C[C@H](N(C)C(C)C)[C@H]2O)[C@](C)(O)C[C@@H](C)[C@H](OCC(=O)NCc2ccccc2)[C@H](C)[C@@H](O)[C@]1(C)O | 67 | 100
